# Experimental data as given in paper PMC5599970 (Hepatology (Baltimore, Md.), 2017).
# Key:
# [1] = tested on: hepatic de novo lipogenesis (DNL); experiment: Fructose-stimulated fractional hepatic DNL; assay type: in vivo, human; conditions: for Inhibition of fasting-adjusted fractional DNL AUEC relative to placebo: 10-hour period; for Inhibition of fasting-adjusted fractional DNL AUEC relative to placebo / Mean reduction of fasting-adjusted DNL at 10 hours postdose relative to placebo: mean ± SEM
# In short: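 Overweight/obese men (18–50 y, BMI 25–32 kg/m²), 10/dose, placebo crossover, ≥5-day washout, fasted from hour −12. IV [1-13C]acetate (10 g in 1,000 mL 0.45% saline, 50 mL/hour, 19 h) from hour −9; capsule at hour 0; fructose 250 mg/kg every 30 min to hour +9.5. VLDL-TG palmitate by GC-MS/MIDA, hours −1 to +10; fasting-baseline-subtracted, AUEC, expressed relative to placebo.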
# [2] = Hepatic extraction in preclinical studies; assay type: in vivo; conditions: cynomolgus monkeys, unpublished data
# [3] = tested on: hepatic de novo lipogenesis (DNL); experiment: PK-PD analysis of plasma exposure versus fractional DNL; assay type: in vivo, human; conditions: all dose groups
# In short: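 Each subject's time-matched plasma levels (sampled predose and hourly to 10 h, HPLC-MS/MS) were paired with fasting-adjusted fractional DNL at every sampling point for every dose group. The plasma levels at which 70% and 90% inhibition of maximal DNL occurred were read from these paired data.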
# [4] = single doses between 30 and 1,000 mg; healthy adults; cited from earlier work
# [5] = Plasma pharmacokinetics after a single oral dose; assay type: in vivo; conditions: human
# In short: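 Single oral capsule dose with 240 mL water in fasted men during fructose feeding, n = 10/group. Plasma was sampled predose and hourly through 10 h. Levels were measured by validated HPLC-MS/MS, with a lower limit of quantitation of 0.5 ng/mL. Noncompartmental parameters were calculated from actual sample times.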
# [6] = Serum lipids, leptin, adiponectin, glucose and blood ketones; assay type: in vivo, human; conditions: single dose of 20, 50, or 200 mg
# In short: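 Blood was drawn at protocol-specified times during the fasted, fructose-fed crossover periods. Serum lipids and blood ketones (ketometer) were measured by a clinical laboratory. Leptin and adiponectin were measured by solid-phase ELISA.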
# [7] = Safety: treatment-emergent adverse events after a single oral dose; assay type: in vivo, human
# In short: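 TEAEs were any events after study medication and were coded to MedDRA v18.0. Events were attributed to the period's treatment, and events between acetate infusion and first dosing were counted separately. Monitoring included physical exams, vital signs (hours 0, 5.5, 10.5), clinical laboratory tests (day −1 and hour 10) and screening ECG.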
# hepatic DNL = conditions: subjects with type 2 diabetes mellitus and hypertriglyceridemia; cited from earlier work
compound,measurement,setting,value
COc1ccccc1[C@H](Cn1c(=O)n(C(C)(C)C(=O)O)c(=O)c2c(C)c(-c3ncco3)sc21)OC1CCOCC1 [NDI‐010976],Inhibition of fasting-adjusted fractional DNL AUEC relative to placebo,[1]; 20 mg single oral dose,approximately 70 ± 6%
same,Mean reduction of fasting-adjusted DNL at 10 hours postdose relative to placebo,[1]; 20 mg single oral dose,approximately 41 ± 9%
same,Inhibition of fractional DNL at 2 hours postdose,"[1]; 20 mg, mean ± standard deviation",60 ± 26%
same,"Inhibition of DNL by fasting-adjusted DNL AUEC, all subjects","[1]; 50 mg single dose, 10-hour period vs matched placebo period",> 70%
same,Inhibition of fasting-adjusted fractional DNL AUEC relative to placebo,[1]; 50 mg single oral dose,~85 ± 3%
same,Mean reduction of fasting-adjusted DNL at 10 hours postdose relative to placebo,[1]; 50 mg single oral dose,~53 ± 9%
same,"Inhibition of DNL, all subjects",[1]; 200 mg single dose,complete or near complete inhibition of DNL
same,Inhibition of fasting-adjusted fractional DNL AUEC relative to placebo,[1]; 200 mg single oral dose,~104 ± 2%
same,Mean reduction of fasting-adjusted DNL at 10 hours postdose relative to placebo,[1]; 200 mg single oral dose,~94 ± 4%
same,Hepatic extraction,[2],approximately 94%
same,Plasma concentration associated with at least 70% inhibition of fractional DNL,[3]; one data point outlier,> 2.2 ng/mL
same,Plasma concentration yielding >90% inhibition of fractional DNL,[3]; two data point outliers,> 4.0 ng/mL
same,Tolerability,[4],well tolerated
same,Tmax,[5],1 to 2 h
same,Cmax,[5]; 20 mg,43.4 ng/mL
same,concentration at 2 h,[5]; 20 mg,5.7 to 23.5 ng/mL
same,"Effects on serum glucose, lipids, leptin, adiponectin, blood ketones",[6],no significant NDI‐010976 effects
same,Number of subjects with TEAEs (% of subjects dosed),[7]; 20 mg,3 (33%) subjects (%)
same,Number of subjects without TEAEs (% of subjects dosed),[7]; 20 mg,6 (67%) subjects (%)
same,Number of subjects with TEAEs (% of subjects dosed),[7]; 50 mg,7 (70%) subjects (%)
same,Number of subjects without TEAEs (% of subjects dosed),[7]; 50 mg,3 (30%) subjects (%)
same,Number of subjects with TEAEs (% of subjects dosed),[7]; 200 mg,5 (50%) subjects (%)
same,Number of subjects without TEAEs (% of subjects dosed),[7]; 200 mg,5 (50%) subjects (%)
same,Number of subjects with TEAEs (% of subjects dosed),"[7]; Total, all doses",15 (52%) subjects (%)
same,Number of subjects without TEAEs (% of subjects dosed),"[7]; Total, all doses",14 (48%) subjects (%)
same,"Deaths, serious AEs, Grade 3 or higher TEAEs",[7]; single oral doses 20 to 200 mg,"no deaths, serious AEs, or Grade 3 or higher TEAEs"
same,Safety and tolerability,[7]; single oral doses 20 to 200 mg,safe and well tolerated
CCc1ccc(CCOc2ccc(CC3SC(=O)NC3=O)cc2)nc1 (stereo not shown) [pioglitazone],Reduction of hepatic DNL,hepatic DNL,40%
